A selection: hits, their analogues and other compounds. The true share with any hit is near 1.6%.
TDP2 inh: TDP2 (human) inhibition, absorbance primary screen | O95551 | recombinant TDP2, T5PNP hydrolysis, p-nitrophenol absorbance 415 nm | inhibition, % at 12.8 µM | 370,000 tested, 0.34% active;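 active = inhibition above the mean of all tested compounds plus 3 SD, set per campaign, cut at about 25% in these data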;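 note: 0% = DMSO with enzyme and 100% = buffer with substrate but no TDP2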
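Read-out basis: percent inhibition. System: recombinant human TDP2. Buffer or medium: Mg2+-containing Tris-HCl buffer, pH 7.5. Repeats: single replicate. Timing: reaction 2 h, 37 °C. Benchmarks: high control without enzyme, low control DMSO plus TDP2. Probe or stimulus: 5 mM T5PNP. Doses: 12.8 µM only. Measured by: epi absorbance of p-nitrophenol freed from T5PNP by hydrolysis.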
LEDGF integ inh: blocks HIV-1 LEDGF/p75-dependent DNA integration. TR-FRET IN-LEDGF/p75 DNA integration, Eu/Cy5. inhibition, % at 3.7 µM. 370,000 tested, 0.64% active;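 active = inhibition above the screen-wide mean plus 3 SD, cut at about 13% in these data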;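 note: signal is the Cy5 over europium emission ratio at 671 and 618 nm; 0% = plate median of compound wells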
MBD2 inh: inhibitors of human MBD2 binding to methylated oligonucleotide; 370,000 tested, 0.31% active; TR-FRET; inhibition, % at 4.4 µM; Q9UBB5; in the data active = inhibition above about 13%
Target sequence (Q9UBB5 whole entry, looked up): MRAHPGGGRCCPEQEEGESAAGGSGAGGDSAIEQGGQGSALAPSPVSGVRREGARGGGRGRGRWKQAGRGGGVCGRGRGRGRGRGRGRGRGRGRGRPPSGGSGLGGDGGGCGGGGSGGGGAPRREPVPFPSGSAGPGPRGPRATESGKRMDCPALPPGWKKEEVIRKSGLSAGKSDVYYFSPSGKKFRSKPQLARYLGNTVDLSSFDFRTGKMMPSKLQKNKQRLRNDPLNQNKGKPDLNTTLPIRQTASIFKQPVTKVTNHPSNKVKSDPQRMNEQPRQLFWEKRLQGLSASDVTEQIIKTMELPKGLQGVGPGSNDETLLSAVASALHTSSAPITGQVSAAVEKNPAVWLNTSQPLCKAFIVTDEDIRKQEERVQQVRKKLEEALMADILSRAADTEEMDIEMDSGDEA
UHRF1 MBD2 ctr: human UHRF1 methylated DNA binding inhibitors. UHRF1 binding to methylated oligo, TR-FRET. AID 687016. inhibition, % at 4.4 µM. 370,000 tested, 0.75% active. Q96T88; in the data active = inhibition above about 21%;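 note: UHRF1 SRA domain binding a hemimethylated CpG hairpin DNA probe; 0% = median of test compound wells and 100% = reference inhibitor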
Active calls of the source: *.

SMILES	TDP2 inh	LEDGF integ inh	MBD2 inh	UHRF1 MBD2 ctr
CC1CC(C)CN(S(=O)(=O)N2CCCC(C(=O)NCc3ccccc3Cl)C2)C1 (stereo not drawn)	-9.9	1.2	10.1	22.0*
Cc1c(N2C(=O)/C(=C\c3ccccc3O)SC2=S)c(=O)n(-c2ccccc2)n1C	9.3	2.2	-4.0	-3.6
COc1cc(/C=C2\SC(=S)N(CC(=O)O)C2=O)ccc1OS(=O)(=O)c1ccc(C)cc1	6.9	-0.6	3.3	25.9*
O=C(CSc1nnnn1C1CCCCC1)Nc1ccc2c(c1)OCO2	-1.8	2.8	5.3	21.1*
COC(=O)c1cc(-c2cc(Cl)ccc2OC)c(=O)n2c1CCC2	-1.9	1.2	0.0	-0.4
CC(=O)c1cccc(NC(=O)N2CCCC2C(=O)Nc2cccc(C)c2)c1 (stereo not drawn)	2.5	1.1	9.2	20.9*
CC1=C(C#N)C(c2ccccc2O)C(C#N)=C(C)N1	-6.4	3.3	-2.4	-4.0
CCOc1nc(C)cc(C)c1S(=O)(=O)c1ccc(Cl)cc1	0.2	1.3	6.7	25.1*
O=C(CNC(=O)c1ccc(Cl)cc1)OCc1nc2ccccc2s1	3.5	-1.0	3.9	25.2*
Cc1ccc(Nc2nc3c([nH]2)c(=O)[nH]c(=O)n3C)cc1	-0.8	44.9*	2.1	-2.3
COCCCNC(=S)N1CCN(c2nc(-c3ccc(F)cc3)cs2)CC1	-4.4	1.8	5.6	64.6*
C[C@@H]1OC(c2ccccc2)N(C)[C@H]2C[C@H]3c4[nH]c5cccc(-c6ccccc6)c5c4CCN3C[C@@H]12 (stereo partly drawn)	4.5	-5.0	0.2	-4.9
COC(=O)c1cc(S(=O)(=O)N2CCN(c3ccccc3Cl)CC2)cn1C	7.1	-2.5	3.6	0.5
Cc1ccc(N2C(=O)[C@@H]3[C@H](C2=O)C2c4ccccc4C=CN2[C@@H]3C(=O)c2ccco2)c(C)c1 (stereo partly drawn)	26.4*	9.9	-6.7	-6.6
CCC(=O)Nc1ccc(N2CCOCC2)c(S(=O)(=O)Nc2ccc(Cl)cc2)c1	3.8	1.6	-1.9	45.1*
CCCCCNC(=O)C(c1cccc2ccccc12)n1c(=O)c(-c2ccccc2)nc2ccccc21 (stereo not drawn)	0.2	0.6	-0.9	73.9*
C[C@H]1[C@@H](c2ccccc2)Oc2ccc(Cl)cc2S(=O)(=O)N1Cc1cccc(Cl)c1	-0.3	2.0	-4.9	-0.5
Cc1ccc(NC(=O)C2CCCN2C(=O)NC2CCCCC2)cc1F (stereo not drawn)	10.6	0.5	5.7	0.8
CCCn1c(SCC(=O)c2cc(C)n(C3CC3)c2C)n[nH]c1=O	8.3	-1.9	-4.0	25.9*
S=C(NCc1ccc(Cl)cc1)NCc1ccccn1	-1.9	-5.3	3.7	-0.6
CCOC1=C2CN(S(=O)(=O)c3ccc(C)cc3)[C@H](c3ccccc3)C[C@@H]2N(S(C)(=O)=O)[C@H](c2ccccc2)C1	7.5	1.0	-5.5	27.7*
O=C(CSc1nn(-c2ccccc2)c(=S)s1)Nn1cnnc1	-10.6	0.3	-1.9	1.6
CC(C)NC(=O)CSc1nc2ccccc2n1CC(=O)N(C(C)C)C(C)C	-12.7	2.6	6.5	4.5
O=C1C2C3C=CC(C2C(=O)N1c1nccs1)C1C(=O)N(c2nccs2)C(=O)C31 (stereo not drawn)	-7.2	-7.0	1.8	-2.4
CCOc1cc(/C=N/NC(=O)c2cc(C3CC3)[nH]n2)ccc1O	-8.9	-0.4	5.6	21.2*
SMILES	TDP2 inh	LEDGF integ inh	MBD2 inh	UHRF1 MBD2 ctr
CCCOc1ccc(N2CC(C(=O)Nc3ncccc3C)CC2=O)cc1 (stereo not drawn)	-5.3	0.4	5.1	2.2
CN1Cc2nnn(Cc3ccccc3)c2-c2cc(F)ccc2S1(=O)=O	2.9	1.8	-1.7	-2.0
CC(=O)N1CCN(c2ccc(N3CCN(C(C)=O)[C@@H](C)C3)c(C)c2)[C@H](C)C1	1.6	-0.4	0.1	-0.1
O=C1CSc2ccc(C(=O)N3CCCC(C(=O)N4CCCC4)C3)cc2N1 (stereo not drawn)	-3.5	-2.4	3.3	10.1
O=C(O)c1cn(-c2ccc(F)cc2)c2cc(Cl)c(F)cc2c1=O	6.8	3.5	-0.8	28.2*
CC(=O)c1ccc(NC(=O)COC(=O)c2ccccc2Sc2ccccc2C#N)cc1	-4.0	-2.9	-2.6	-1.8
O=C(Nc1ccc(Br)c(C(F)(F)F)c1)[C@@H]1CC=C[C@@H]2CCN(CC3CC3)C(=O)[C@@H]21	-5.5	-3.0	-2.3	-0.4
COC(=O)C1=C(C)N(Cc2ccc(C(F)(F)F)cc2)C(=NCc2ccc3c(c2)OCO3)NC1c1ccccc1 (stereo not drawn)	-17.8	7.1	0.8	2.7
CC1=C(C#N)C(c2ccc3ncccc3c2)C(C#N)=C(C)N1	-4.9	-0.1	7.6	28.4*
Cc1ccc(S(=O)(=O)Nc2cncnc2NS(=O)(=O)c2ccc(C)cc2)cc1	-10.4	-1.0	5.6	42.4*
O=[n+]1cc(-c2ccccc2)n([O-])c2c1CCC2	9.0	0.1	4.6	20.9*
C[C@@H](N)C(=O)Nc1ccc(Cl)cc1C(=O)c1ccc[nH]1	4.9	0.3	5.6	-3.5
O=C(Nc1scc(-c2ccccc2)c1C(=O)O)c1ccccc1Cl	-3.0	7.6	-7.7	1.1
CC(C)c1ccc(OC[C@@H](O)CN2CCC(C(O)(c3ccccc3)c3ccccc3)CC2)cc1	-8.2	-2.3	-3.3	-3.9
CCOc1ccc(/C=C2\SC(=S)N(CC(=O)N(CCO)C(C)(C)C)C2=O)cc1	7.4	-1.8	4.3	34.7*
CC(NCC1COc2ccccc2O1)C(=O)NCc1ccccc1 (stereo not drawn)	-2.1	1.3	8.7	25.1*
Cc1ccc(Cc2c(-c3ccco3)nc3ccc(C)cn23)cc1	-11.5	5.1	4.5	24.3*
O=C(O)CCNc1ccc(NCCC(=O)O)c2c1C(=O)c1ccccc1C2=O	3.5	-7.6	2.3	39.9*
CC1CC(C)CN(C(=O)c2cc3cc(Br)cc(Br)c3o2)C1 (stereo not drawn)	-17.4	-6.3	2.6	47.2*
COC(=O)[C@]12C[C@H](CC(=O)NCc3ccc(OC)c(OC)c3)C(=O)N(Cc3cccc4ccccc34)C1=C[C@H](C(C)C)O[C@@H]2C1CC1	-2.9	-1.3	-1.1	2.3
CCOC(=O)CC[C@@H]1CC[C@]2(CCCN(C(=O)c3ccno3)C2)O1	1.4	2.5	-4.1	0.2
Cc1ccc(C(=O)Oc2coc(CSc3ncccn3)cc2=O)cc1[N+](=O)[O-]	-3.4	3.1	-1.4	3.1
COc1ccc(CN2CC(C(=O)NCCCN3CCN(C)CC3)CC2=O)cc1 (stereo not drawn)	-4.2	-3.9	17.9*	5.7
O=C(CCN1CCCCC1)NCNC(=O)CCN1CCCCC1	4.1	2.6	1.4	2.9
O=S(=O)(c1ccc2c(c1)OCCO2)N1CCN(S(=O)(=O)c2c(F)cccc2F)CC1	3.6	-0.9	0.9	0.1

Compound activity as filed in PubChem BioAssay.
